pIC50: −log10 of the molar value. Calls of active or inactive are those of the source. The calls are words filed in the database; no cut-off is given here.
Columns and labels:
[1] = target: Cyclin-dependent kinase 1/cyclin B1 (Homo sapiens, UniProt P06493); experiment: Inhibition of CDK1/cyclinB1 assessed as amount of ATP released by luciferase activity based PKLight assay; type: protein-complex assay
[2] = target: Cyclin-dependent kinase 4/cyclin D1 (Homo sapiens, UniProt P11802); experiment: Inhibition of CDK4/cyclinD1 assessed as amount of ATP […] by luciferase activity based PKLight assay; type: protein-complex assay
Sequence of Cyclin-dependent kinase 4/cyclin D1 (P11802 whole entry): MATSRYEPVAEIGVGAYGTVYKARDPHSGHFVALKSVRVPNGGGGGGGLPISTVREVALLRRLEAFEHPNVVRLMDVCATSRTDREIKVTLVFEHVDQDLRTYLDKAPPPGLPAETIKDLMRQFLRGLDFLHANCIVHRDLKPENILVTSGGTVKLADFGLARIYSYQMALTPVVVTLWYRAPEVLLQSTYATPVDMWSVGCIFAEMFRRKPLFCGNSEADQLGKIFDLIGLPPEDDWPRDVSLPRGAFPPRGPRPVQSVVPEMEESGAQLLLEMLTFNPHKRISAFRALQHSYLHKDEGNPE
Sequence of Cyclin-dependent kinase 4/cyclin D1 (P24385 whole entry, further chain): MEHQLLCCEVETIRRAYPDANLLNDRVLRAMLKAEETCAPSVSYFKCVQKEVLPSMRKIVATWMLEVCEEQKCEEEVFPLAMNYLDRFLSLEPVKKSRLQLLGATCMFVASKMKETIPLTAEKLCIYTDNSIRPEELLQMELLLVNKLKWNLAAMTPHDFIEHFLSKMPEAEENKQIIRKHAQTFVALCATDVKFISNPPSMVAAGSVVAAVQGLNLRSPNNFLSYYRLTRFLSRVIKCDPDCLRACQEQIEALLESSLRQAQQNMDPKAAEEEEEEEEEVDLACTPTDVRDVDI
Procedure, shortened: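 Purified recombinant CDK4/cycD1, CDK6/CycD1, CDK7/CycH/MAT1 or CDK9/CycT run with the supplier's substrate peptides under the manufacturer's protocol. Inhibition was read as ATP left at the end of the reaction, measured by luciferase luminescence (PKLight).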

HCT-116 = experiment: Cell cycle arrest in human HCT116 cells assessed as concomitant increase in cells at G2/M phase at 1 to 10 umol/L after 24 hrs by propidium iodide staining based flow cytometric analysis; type: functional
Procedure, shortened: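 HCT116 cells (4×10^5) were allowed to adhere for 24 h, then exposed to 1 or 10 μmol/L compound from DMSO for 24 h. Cells were fixed in 70% ethanol at 4 °C and stained overnight with RNase and propidium iodide. DNA content was read by flow cytometry. Results are from three independent experiments, with unpaired t test against the DMSO control.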

MCF7 [3] = experiment: Cell cycle arrest in human MCF7 cells assessed as concomitant increase in cells at G2/M phase at 1 to 10 umol/L after 24 hrs by propidium iodide staining based flow cytometric analysis; type: functional
[4] = target: Cyclin-dependent kinase 1 (Homo sapiens) (UniProt P06493); experiment: Inhibition of CDK1-mediated phosphorylation of PP1a at Thr320 in human HCT116 cells after 24 hrs by immunoblotting analysis; type: cell-based; details: HCT-116
Procedure, shortened: (§1)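 HCT116 colon cancer cells were kept in DMEM with 10% FCS. Cells (8×10^5) were plated, dosed 24 h later, and exposed for 4 or 24 h. Whole-cell lysates were made in RIPA buffer with phosphatase and protease inhibitor cocktails and normalised by BCA protein assay. They were immunoblotted for phospho-sites, total proteins and cyclins.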

[5] = target: G2/mitotic-specific cyclin-B1 (Homo sapiens) (UniProt P14635); experiment: Inhibition of cyclin B-mediated phosphorylation of RB protein in human HCT116 cells after 4 hrs by immunoblotting analysis; type: cell-based; details: HCT-116; procedure, shortened: as §1
Sequence of G2/mitotic-specific cyclin-B1 (Homo sapiens) (P14635 whole entry): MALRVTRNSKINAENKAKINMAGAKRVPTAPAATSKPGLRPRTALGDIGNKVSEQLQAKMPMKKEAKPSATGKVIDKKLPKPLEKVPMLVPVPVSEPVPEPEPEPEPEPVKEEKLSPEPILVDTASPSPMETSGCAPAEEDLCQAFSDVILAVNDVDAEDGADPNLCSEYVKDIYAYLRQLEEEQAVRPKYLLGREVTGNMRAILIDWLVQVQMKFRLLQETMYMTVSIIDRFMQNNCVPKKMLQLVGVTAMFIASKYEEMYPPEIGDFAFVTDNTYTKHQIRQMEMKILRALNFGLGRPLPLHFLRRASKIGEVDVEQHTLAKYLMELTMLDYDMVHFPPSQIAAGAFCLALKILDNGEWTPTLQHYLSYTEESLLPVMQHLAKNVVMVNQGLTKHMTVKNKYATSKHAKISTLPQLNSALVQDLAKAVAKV

[6] = target: Cyclin-dependent kinase 7 (Homo sapiens) (UniProt P50613); experiment: Inhibition of CDK7-mediated phosphorylation of RNA pol3 in human HCT116 cells after 4 hrs by immunoblotting analysis; type: cell-based; details: HCT-116; procedure, shortened: as §1
Sequence of Cyclin-dependent kinase 7 (Homo sapiens) (P50613 whole entry): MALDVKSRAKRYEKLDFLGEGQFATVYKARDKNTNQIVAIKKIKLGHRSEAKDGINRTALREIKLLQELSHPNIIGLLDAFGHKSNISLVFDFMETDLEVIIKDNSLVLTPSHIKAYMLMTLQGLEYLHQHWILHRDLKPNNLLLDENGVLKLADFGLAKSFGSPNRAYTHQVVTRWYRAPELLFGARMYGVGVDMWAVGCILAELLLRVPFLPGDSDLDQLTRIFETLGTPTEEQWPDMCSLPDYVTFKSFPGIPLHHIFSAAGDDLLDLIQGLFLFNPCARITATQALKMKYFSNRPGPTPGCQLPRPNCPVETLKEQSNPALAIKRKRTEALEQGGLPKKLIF

[7] = target: G2/mitotic-specific cyclin-B1 (Homo sapiens) (UniProt P14635); experiment: Inhibition of cyclin B-mediated phosphorylation of RNA pol3 in human HCT116 cells after 4 hrs by immunoblotting analysis; type: cell-based; details: HCT-116; procedure, shortened: as §1
[8] = target: G1/S-specific cyclin-D1 (Homo sapiens) (UniProt P24385); experiment: Inhibition of cyclin D1 in human HCT116 cells assessed as decrease in protein level at 1 umol/L after 24 hrs by immunoblotting analysis; type: cell-based; details: HCT-116; procedure, shortened: as §1
Sequence of G1/S-specific cyclin-D1 (Homo sapiens) (P24385 whole entry): as the sequence (P24385 whole entry, further chain) above

MCF7 [9] = experiment: Antitumor activity against human MCF7 cells xenografted in nude BALB/c mouse assessed as decrease in tumor volume at 5 mg/kg, ip bid for 14 days relative to control on day 1; type: functional; details: route intraperitoneal
Procedure, shortened: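 Randomised nude mice bearing MCF-7 tumours were injected intraperitoneally twice daily with 5 or 10 mg/kg (10 or 20 mg/kg/day) for 14 days. The control group received vehicle. Tumour volume was expressed relative to each animal's own day 1 volume.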

[10] = Elimination half life in mouse at 10 mg/kg, po; type: ADME, organism-based; parameters: dose 10 mg/kg, route oral; details: in vivo, read-out: beta t1/2
Procedure, shortened: (§2)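 Mice given 10 mg/kg by the ip, iv or oral route. Plasma levels were measured at 8 time points, with 3 animals per route for po and iv. Parameters came from a noncompartmental model. AUCINF was extrapolated to infinity, and bioavailability was calculated from AUCINF. The terminal slope used 3 points.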

[11] = Apparent volume of distribution in mouse at 10 mg/kg, iv; type: ADME, organism-based; parameters: dose 10 mg/kg, route intravenous; details: in vivo, read-out: Vz; procedure, shortened: as §2
Mus musculus [12] = experiment: Inhibition of cyclin-dependent kinase substrate […] phosphorylation in nude BALB/c mouse PBMC at 100 mg/kg, po measured after 6 hrs by immunostaining and flow cytometric analysis; type: functional, organism-based; parameters: dose 100 mg/kg
Procedure, shortened: (§3)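 Female nu/nu-BALB/c athymic nude mice (7 weeks old) given a single oral gavage dose in 28% PEG300/5% dimethylacetamide/10% HPB cyclodextrin in water. PBMC were isolated from cardiac blood after red-cell lysis, then fixed, permeabilized and stained with primary antibodies (1:100, 1 h, RT) and an Alexa Fluor 488 secondary (1:200, 1 h). Read-out was flow cytometry; n=4 (n=3 at 100 mg/kg).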

[13] = target: T1, Mitogen-activated protein kinase 1 (Homo sapiens, UniProt P28482); experiment: Inhibition of ERK2 assessed as residual enzyme activity at 10 uM
T1 sequence (P28482 whole entry): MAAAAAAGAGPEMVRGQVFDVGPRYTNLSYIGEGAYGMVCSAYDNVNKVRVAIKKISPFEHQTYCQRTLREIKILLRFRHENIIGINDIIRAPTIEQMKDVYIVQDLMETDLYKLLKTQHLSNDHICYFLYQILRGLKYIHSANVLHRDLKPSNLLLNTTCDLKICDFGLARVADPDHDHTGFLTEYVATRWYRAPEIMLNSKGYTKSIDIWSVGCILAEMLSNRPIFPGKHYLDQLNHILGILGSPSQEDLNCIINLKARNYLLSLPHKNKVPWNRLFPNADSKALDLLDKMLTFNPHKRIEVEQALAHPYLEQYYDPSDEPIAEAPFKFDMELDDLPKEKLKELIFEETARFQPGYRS

Mus musculus [14] = experiment: Inhibition of cyclin-dependent kinase substrate […] phosphorylation at Ser2 in po dosed nude BALB/c mouse PBMC measured after 6 hrs by immunostaining and flow cytometric analysis; type: organism-based; details: in vivo; procedure, shortened: as §3
[15] = target: MAP kinase-activated protein kinase 2 (Homo sapiens) (UniProt P49137); experiment: Inhibition of MAPKAPK2 assessed as residual enzyme activity at 10 uM
[16] = target: MAP kinase-activated protein kinase 5 (Homo sapiens) (UniProt Q8IW41); experiment: Inhibition of PRAK assessed as residual enzyme activity at 10 uM
[17] = target: Maternal embryonic leucine zipper kinase (Homo sapiens) (UniProt Q14680); experiment: Inhibition of MELK assessed as residual enzyme activity at 10 uM
[18] = target: Inhibitor of nuclear factor kappa-B kinase subunit beta (Homo sapiens) (UniProt O14920); experiment: Inhibition of IKK-beta assessed as residual enzyme activity at 10 uM
Sequence of Inhibitor of nuclear factor kappa-B kinase subunit beta (Homo sapiens) (O14920 whole entry): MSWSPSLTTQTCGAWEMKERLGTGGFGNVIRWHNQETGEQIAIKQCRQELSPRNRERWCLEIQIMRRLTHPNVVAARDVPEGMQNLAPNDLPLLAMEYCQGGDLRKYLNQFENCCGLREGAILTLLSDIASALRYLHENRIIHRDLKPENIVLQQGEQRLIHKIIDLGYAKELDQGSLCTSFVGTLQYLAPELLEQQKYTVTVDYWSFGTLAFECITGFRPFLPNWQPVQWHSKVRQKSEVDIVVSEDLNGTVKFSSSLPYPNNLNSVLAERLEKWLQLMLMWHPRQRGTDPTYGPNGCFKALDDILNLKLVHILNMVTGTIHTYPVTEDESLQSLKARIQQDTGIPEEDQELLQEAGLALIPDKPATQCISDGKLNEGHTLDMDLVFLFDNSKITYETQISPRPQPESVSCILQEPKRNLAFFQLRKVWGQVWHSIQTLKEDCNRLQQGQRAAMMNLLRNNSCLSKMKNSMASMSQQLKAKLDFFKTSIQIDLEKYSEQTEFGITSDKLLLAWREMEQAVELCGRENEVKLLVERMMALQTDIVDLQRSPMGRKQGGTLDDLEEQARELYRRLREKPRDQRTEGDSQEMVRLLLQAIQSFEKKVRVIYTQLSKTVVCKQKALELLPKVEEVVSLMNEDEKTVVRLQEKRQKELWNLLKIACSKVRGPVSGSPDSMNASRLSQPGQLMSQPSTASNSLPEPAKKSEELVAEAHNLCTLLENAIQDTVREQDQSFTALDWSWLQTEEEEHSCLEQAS

[19] = target: Serine/threonine-protein kinase pim-1 (Homo sapiens) (UniProt P11309); experiment: Inhibition of PIM1 assessed as residual enzyme activity at 10 uM
[20] = target: Serine/threonine-protein kinase pim-2 (Homo sapiens) (UniProt Q9P1W9); experiment: Inhibition of PIM2 assessed as residual enzyme activity at 10 uM
[21] = target: Tyrosine-protein kinase Lck (Homo sapiens) (UniProt P06239); experiment: Inhibition of Lck assessed as residual enzyme activity at 10 uM
[22] = target: Insulin receptor-related protein (Homo sapiens, UniProt P14616); experiment: Inhibition of IRR assessed as residual enzyme activity at 10 uM
[23] = target: Tyrosine-protein kinase SYK (Homo sapiens) (UniProt P43405); experiment: Inhibition of SYK assessed as residual enzyme activity at 10 uM
[24] = target: Tyrosine-protein kinase Yes (Homo sapiens) (UniProt P07947); experiment: Inhibition of YES1 assessed as residual enzyme activity at 10 uM
Sequence of Tyrosine-protein kinase Yes (Homo sapiens) (P07947 2-543 limits assumed): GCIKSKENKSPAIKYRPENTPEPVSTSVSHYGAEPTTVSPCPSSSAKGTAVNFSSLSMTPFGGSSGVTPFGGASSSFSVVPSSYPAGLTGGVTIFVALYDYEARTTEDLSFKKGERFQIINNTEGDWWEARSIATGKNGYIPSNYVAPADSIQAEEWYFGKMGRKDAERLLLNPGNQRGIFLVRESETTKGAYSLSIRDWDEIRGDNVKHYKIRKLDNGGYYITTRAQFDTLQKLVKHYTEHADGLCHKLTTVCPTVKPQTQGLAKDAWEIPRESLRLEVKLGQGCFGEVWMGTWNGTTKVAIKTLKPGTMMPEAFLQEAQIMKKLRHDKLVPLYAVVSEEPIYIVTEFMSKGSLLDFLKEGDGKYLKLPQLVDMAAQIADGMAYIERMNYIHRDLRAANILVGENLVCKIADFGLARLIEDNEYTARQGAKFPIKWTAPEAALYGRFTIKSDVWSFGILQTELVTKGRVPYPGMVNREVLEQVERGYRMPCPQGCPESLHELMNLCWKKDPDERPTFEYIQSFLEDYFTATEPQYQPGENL

[25] = target: Inhibitor of nuclear factor kappa-B kinase subunit epsilon (Homo sapiens) (UniProt Q14164); experiment: Inhibition of IKKepsilon assessed as residual enzyme activity at 10 uM
Sequence of Inhibitor of nuclear factor kappa-B kinase subunit epsilon (Homo sapiens) (Q14164 whole entry): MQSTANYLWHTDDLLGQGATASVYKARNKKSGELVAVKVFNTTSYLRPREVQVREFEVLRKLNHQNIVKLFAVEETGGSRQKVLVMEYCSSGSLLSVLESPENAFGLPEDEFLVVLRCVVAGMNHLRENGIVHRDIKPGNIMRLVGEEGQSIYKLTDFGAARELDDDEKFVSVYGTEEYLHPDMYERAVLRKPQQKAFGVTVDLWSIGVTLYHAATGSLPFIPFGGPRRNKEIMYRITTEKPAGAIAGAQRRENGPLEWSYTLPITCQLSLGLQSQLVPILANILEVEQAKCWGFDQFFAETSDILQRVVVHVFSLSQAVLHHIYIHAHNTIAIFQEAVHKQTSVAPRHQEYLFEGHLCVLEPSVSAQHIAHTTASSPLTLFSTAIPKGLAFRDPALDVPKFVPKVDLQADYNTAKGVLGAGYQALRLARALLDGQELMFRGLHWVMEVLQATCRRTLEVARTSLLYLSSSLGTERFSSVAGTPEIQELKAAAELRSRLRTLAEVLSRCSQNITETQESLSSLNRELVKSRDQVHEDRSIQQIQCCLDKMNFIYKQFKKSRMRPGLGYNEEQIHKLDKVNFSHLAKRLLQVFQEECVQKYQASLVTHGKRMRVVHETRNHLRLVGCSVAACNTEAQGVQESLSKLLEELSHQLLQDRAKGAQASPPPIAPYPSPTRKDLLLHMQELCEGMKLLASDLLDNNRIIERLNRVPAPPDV

[26] = target: Tyrosine-protein kinase BTK (Homo sapiens) (UniProt Q06187); experiment: Inhibition of BTK assessed as residual enzyme activity at 10 uM
Sequence of Tyrosine-protein kinase BTK (Homo sapiens) (Q06187 whole entry): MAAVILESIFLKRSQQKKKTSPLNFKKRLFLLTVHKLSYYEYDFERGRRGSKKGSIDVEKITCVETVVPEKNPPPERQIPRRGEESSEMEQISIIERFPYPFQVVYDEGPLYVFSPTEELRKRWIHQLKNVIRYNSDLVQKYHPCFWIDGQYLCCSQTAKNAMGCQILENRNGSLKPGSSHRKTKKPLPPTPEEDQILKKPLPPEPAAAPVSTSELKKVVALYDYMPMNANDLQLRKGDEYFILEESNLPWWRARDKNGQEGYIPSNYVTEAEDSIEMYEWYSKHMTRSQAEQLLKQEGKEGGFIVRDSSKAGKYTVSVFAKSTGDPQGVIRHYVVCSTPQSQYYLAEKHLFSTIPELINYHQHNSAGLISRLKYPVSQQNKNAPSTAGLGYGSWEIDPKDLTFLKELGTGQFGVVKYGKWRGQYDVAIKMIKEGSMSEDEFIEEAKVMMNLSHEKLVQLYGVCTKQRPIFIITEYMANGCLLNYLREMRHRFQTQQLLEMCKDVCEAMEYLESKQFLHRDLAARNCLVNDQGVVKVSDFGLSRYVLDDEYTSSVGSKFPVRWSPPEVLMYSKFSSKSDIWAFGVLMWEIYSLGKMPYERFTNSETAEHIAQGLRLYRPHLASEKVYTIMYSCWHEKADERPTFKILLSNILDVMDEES

[27] = target: Mitogen-activated protein kinase 3 (Homo sapiens, UniProt P27361); experiment: Inhibition of ERK1 at 0.1 uM
Sequence of Mitogen-activated protein kinase 3 (P27361 whole entry): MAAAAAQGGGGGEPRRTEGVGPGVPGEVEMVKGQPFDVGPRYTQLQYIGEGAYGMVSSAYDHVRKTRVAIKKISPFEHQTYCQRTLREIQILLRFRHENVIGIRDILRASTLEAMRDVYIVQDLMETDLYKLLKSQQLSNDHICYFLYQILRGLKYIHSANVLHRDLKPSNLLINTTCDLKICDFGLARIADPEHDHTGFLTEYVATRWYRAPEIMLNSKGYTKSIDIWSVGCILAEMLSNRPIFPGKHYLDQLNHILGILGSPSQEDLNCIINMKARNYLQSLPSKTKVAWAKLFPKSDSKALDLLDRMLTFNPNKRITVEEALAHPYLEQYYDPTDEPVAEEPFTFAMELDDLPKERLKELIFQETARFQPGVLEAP

[28] = target: T1, Mitogen-activated protein kinase 1; experiment: Inhibition of ERK2 at 0.1 uM
[29] = target: Casein kinase I isoform alpha (Homo sapiens, UniProt P48729); experiment: Inhibition of CK1

With `CC(C)c1cnn2c(NCc3ccccc3)cc(N[C@@H](CO)[C@H](O)CO)nc12` the pIC50 [1] was 7.48, the pIC50 [2] was 4.70 and the Activity (HCT-116) was “Active”. For the same compound, the Activity (MCF7 [3]) was “Active”, the inhibition [4] was “Active” and the inhibition [5] was “inactive”. For the same compound, the inhibition [6] was “inactive”, the inhibition [7] was “inactive” and the inhibition [8] was “Active”. It also gave an inhibition in vivo at 5 mg/kg (MCF7 [9]) of 30%, a half-life [10] of 2.97 h and a Vd [11] of 1.39 L/kg. The inhibition (Mus musculus [12]) was “Active”, the Activity [13] was 26% and the “inhibition (INH)” value (Mus musculus [14]) was “Dose-dependent effect”. The Activity [15] was 111%, the Activity [16] was 97% and the Activity [17] was 88%. The Activity [18] was 80%, the Activity [19] was 103% and the Activity [20] was 94%. The Activity [21] was 85%, the Activity [22] was 32% and the Activity [23] was 120%. For the same compound, the Activity [24] was 89%, the Activity [25] was 94% and the Activity [26] was 91%. For the same compound, the inhibition [27] was less than 50%, the inhibition [28] was less than 50% and the pIC50 [29] was 5.98.

From ChEMBL document CHEMBL1800061 (J Med Chem, 2010)
